Platelet DG rel: modulates dense granule release in human platelets. human platelet-rich plasma, SFLLRN dense granule ATP release, luminescence. inhibition, %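 (compounds screened at 7.5 µM in platelet-rich plasma)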. 300,000 tested, 0.22% active. AID 1663;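 active = mean replicate score, as percent of positive control, at or above 50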
FLuc stim CS: firefly luciferase counter-screen for stimulation assays; ATPlite luciferase biochemical, luminescence, 10 min; 0 = ATP-free wells, 1 = DMSO control; activation factor at 10 µM; 200,000 tested, under 10 active; AID 1027;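 active = luciferase activation factor, scaled between plate controls, of at least 2 with compound at 10 µM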
Target sequence (P08659 whole entry, looked up): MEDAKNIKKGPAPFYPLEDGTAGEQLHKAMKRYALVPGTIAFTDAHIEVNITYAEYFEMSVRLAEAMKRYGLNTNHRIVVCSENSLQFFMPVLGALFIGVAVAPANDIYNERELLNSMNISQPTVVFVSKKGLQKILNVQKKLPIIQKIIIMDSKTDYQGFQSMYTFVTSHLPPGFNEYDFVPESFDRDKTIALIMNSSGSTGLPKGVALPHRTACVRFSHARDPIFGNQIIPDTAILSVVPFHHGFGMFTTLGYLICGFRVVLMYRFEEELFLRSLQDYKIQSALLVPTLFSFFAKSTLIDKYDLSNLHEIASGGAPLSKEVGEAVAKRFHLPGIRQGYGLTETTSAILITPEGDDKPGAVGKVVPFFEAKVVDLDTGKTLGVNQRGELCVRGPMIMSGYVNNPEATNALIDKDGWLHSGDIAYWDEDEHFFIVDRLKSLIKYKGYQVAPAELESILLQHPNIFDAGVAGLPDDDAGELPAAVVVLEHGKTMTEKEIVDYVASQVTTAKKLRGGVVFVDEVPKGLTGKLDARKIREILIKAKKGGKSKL
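test system = cell-free luciferase reagent | medium = PBS as buffer for the ATP substrate | dosing = test compounds dosed from 2 mM stocks in 100% DMSO | incubation = 10 min at ambient temperature | detection = luminescence measurement of luciferase light output | benchmarks = low control with PBS replacing ATP, high control enzyme plus ATP without compound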
PPC-1+TRAIL kill: kills PPC-1 cancer cells in the presence of TRAIL. 220,000 tested, 0.41% active. PPC-1 cells + TRAIL, ATPLite viability luminescence. cell killing (% activity), % at 4 µM or 5 µM. AID 1443;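 active = cell killing above 50% in the first pass at 4 µM, then a duplicate retest at 5 µM averaging 50% or more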
FLuc inh counter: counter-screen for luciferase assay inhibitors: firefly luciferase inhibition | P08659 | ATPLite firefly luciferase biochemical luminescence, 10 min | inhibition, % at 10 µM | 200,000 tested, 1.5% active;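 active = inhibition above about 50% when tested at 10 µM, limit read from the data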
TRAIL sens C8: sensitizes caspase-8 expressing cells to TRAIL. inhibition (viability loss, TRAIL sensitization), % at 10 µM. 360,000 tested, 1% active. NB7+C8 cells + TRAIL, ATPlite viability luminescence;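 active = compounds causing at least 50% loss of cell viability in the single-dose screen, relative to plate controls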
A number is an active result. Hits are enriched below; roughly 1.6% of the tested compounds scored in any of these assays.

For OC(CN1CCN(Cc2ccccc2)CC1)c1ccccc1 (stereo not drawn) the results were Platelet DG rel inactive, FLuc stim CS inactive, PPC-1+TRAIL kill inactive, FLuc inh counter inactive and TRAIL sens C8 inactive.
Screening Cc1nc2ccc(-c3nc4cc(N)ccc4o3)cc2[nH]1 returned Platelet DG rel inactive, FLuc stim CS inactive, PPC-1+TRAIL kill inactive, FLuc inh counter 78 and TRAIL sens C8 60.
`CN1CCN(c2ccc(NC(=O)N3CCc4ccccc43)cc2)CC1` gave Platelet DG rel inactive and TRAIL sens C8 61.2.
CC(C)N=C1NN=C(c2ccc(Cl)c(Cl)c2)CS1 was read as Platelet DG rel inactive, FLuc stim CS inactive, PPC-1+TRAIL kill inactive, FLuc inh counter 64 and TRAIL sens C8 inactive.
`O=C(NCc1cccnc1)c1cc(C2CCCCN2S(=O)(=O)Cc2ccccc2)on1` (stereo not drawn) gave TRAIL sens C8 inactive.
Screening CCOc1ccc(/C=C/C(=O)Nc2cccc(C(C)=O)c2)cc1 returned Platelet DG rel inactive, FLuc stim CS inactive, PPC-1+TRAIL kill inactive, FLuc inh counter 64 and TRAIL sens C8 55.
Screening CC(NCC(c1ccco1)N1CCCCC1)C(=O)NC1CCCC1 (stereo not drawn) returned Platelet DG rel inactive, FLuc stim CS inactive, PPC-1+TRAIL kill inactive, FLuc inh counter 74 and TRAIL sens C8 inactive.
O=C(NCCc1ccc(Cl)cc1)C1CCC(CNc2c(N3CCCCC3)c(=O)c2=O)CC1 (stereo not drawn) was read as Platelet DG rel inactive, FLuc stim CS inactive, PPC-1+TRAIL kill inactive, FLuc inh counter inactive and TRAIL sens C8 51.1.
COc1cc2nc(N3CCN(c4cc(C)ccc4C)CC3)nc(N)c2cc1OC was read as Platelet DG rel inactive and TRAIL sens C8 57.
`CCCc1cc(=O)n2c([nH]c3ccccc32)c1C#N` gave Platelet DG rel inactive, FLuc stim CS inactive, PPC-1+TRAIL kill inactive, FLuc inh counter 65.7 and TRAIL sens C8 inactive.
Screening O=S(=O)(Nc1ccc(N=Nc2ccc(O)c3ccccc23)cc1)c1ccccc1 returned Platelet DG rel inactive, FLuc stim CS inactive, PPC-1+TRAIL kill inactive, FLuc inh counter inactive and TRAIL sens C8 inactive.
Screening Cc1cc(C)c2c(=N)c3ccccc3n(CCCCCCCCn3c4ccccc4c(=N)c4c(C)cc(C)nc43)c2n1 returned TRAIL sens C8 79.
`CC1(C)Cc2nc3sc4c(N(CCO)CCO)ncnc4c3cc2CO1` gave FLuc stim CS inactive, PPC-1+TRAIL kill inactive, FLuc inh counter inactive and TRAIL sens C8 inactive.
`CC(=O)Nc1cc(-c2ccccc2)cn2c(-c3cccc(C(C)=O)c3)cnc12` gave TRAIL sens C8 inactive.
Screening CC(C)n1nnnc1C1c2ccccc2C(=O)N1Cc1cccnc1 (stereo not drawn) returned TRAIL sens C8 inactive.
COc1ccc(C2NC(=O)CS2)cc1OC (stereo not drawn) was read as Platelet DG rel inactive, FLuc stim CS inactive, PPC-1+TRAIL kill inactive, FLuc inh counter inactive and TRAIL sens C8 inactive.
Screening COc1cccc(-c2cn3nc(C)c(C)nc3n2)c1 returned Platelet DG rel 74, FLuc stim CS inactive, PPC-1+TRAIL kill inactive, FLuc inh counter inactive and TRAIL sens C8 inactive.
`NC(=O)c1ccccc1N/C=C/C(=O)c1ccccc1` gave Platelet DG rel inactive, FLuc stim CS inactive, PPC-1+TRAIL kill inactive, FLuc inh counter 89.0 and TRAIL sens C8 56.9.
`O=S(=O)(Nc1ccc(-c2ccc(N3CCOCC3)nn2)cc1)c1ccc(Cl)c(Cl)c1` gave Platelet DG rel 50 and TRAIL sens C8 inactive.
`CN(CCc1ccccc1)c1cc2c(c3c1ccn3C)C1CCC2C1` (stereo not drawn) gave TRAIL sens C8 inactive.
O=C(CN1C(=O)S/C(=C/c2ccc(N3CCOCC3)cc2)C1=O)N1CCOCC1 was read as Platelet DG rel inactive, FLuc stim CS inactive, PPC-1+TRAIL kill inactive, FLuc inh counter 75.6 and TRAIL sens C8 61.2.
Screening O=C(Nc1ccc(-c2cn3ccccc3n2)cc1)c1ccco1 returned Platelet DG rel inactive, FLuc stim CS inactive, PPC-1+TRAIL kill 73.3, FLuc inh counter 86.2 and TRAIL sens C8 71.4.
For COc1cc(NC(=S)N2CCN(C/C=C/c3ccccc3)CC2)cc(OC)c1 the results were Platelet DG rel 57, FLuc stim CS inactive, PPC-1+TRAIL kill inactive, FLuc inh counter inactive and TRAIL sens C8 inactive.
For CCc1nc2ccc(C(=O)Nc3cccc(NS(C)(=O)=O)c3)cn2c1N(C)Cc1nccn1C the results were TRAIL sens C8 inactive.
For S=C(NN=Cc1ccc2c(c1)OCO2)NN=Cc1ccc2c(c1)OCO2 the results were TRAIL sens C8 inactive.
For O=C(/C=C/c1cccs1)Nc1cccnc1 the results were Platelet DG rel inactive, FLuc stim CS inactive, PPC-1+TRAIL kill inactive, FLuc inh counter 61.7 and TRAIL sens C8 inactive.
`CCCCn1c(SCC(=O)Nc2nnc(CC)s2)nc2c1c(=O)n(C)c(=O)n2C` gave Platelet DG rel inactive, FLuc stim CS inactive, PPC-1+TRAIL kill inactive, FLuc inh counter inactive and TRAIL sens C8 64.
`Cc1cc(C(=O)CN2C(=O)c3ccccc3C2=O)c(C)n1Cc1cccs1` gave Platelet DG rel inactive, FLuc stim CS inactive, PPC-1+TRAIL kill inactive, FLuc inh counter 62 and TRAIL sens C8 inactive.
Screening Cc1cccc(CC(=O)Nc2cc(C)c3c(=O)oc4ccccc4c3n2)c1 returned Platelet DG rel inactive, FLuc stim CS inactive, PPC-1+TRAIL kill inactive, FLuc inh counter inactive and TRAIL sens C8 52.1.
`Cc1sc(NC(=O)c2cccc(N3C(=O)CCC3=O)c2)nc1-c1ccccc1` gave TRAIL sens C8 50.1.
`Cc1ccc(-c2cn3cccnc3n2)cc1` gave Platelet DG rel inactive, FLuc stim CS inactive, PPC-1+TRAIL kill inactive, FLuc inh counter 66 and TRAIL sens C8 inactive.
`Cc1cccc(C)c1NC(=O)C(c1ccc(C#N)cc1)n1c(=O)c(-c2ccccc2)nc2ccccc21` (stereo not drawn) gave TRAIL sens C8 inactive.
Screening CCN1CCN(c2c(Cl)cccc2NC(=O)c2ccc([N+](=O)[O-])o2)CC1 returned Platelet DG rel inactive and TRAIL sens C8 59.3.
Screening Cc1ccc(-c2csc(Nc3ccccn3)n2)cc1 returned Platelet DG rel inactive and TRAIL sens C8 62.
Screening CC(=C/c1ccc(C(C)C)cc1)/C=N/NC(=O)c1ccncc1 returned Platelet DG rel inactive, FLuc stim CS inactive, PPC-1+TRAIL kill inactive, FLuc inh counter inactive and TRAIL sens C8 inactive.
`Cc1cc(C)c(C(=O)Cn2nc(C(=O)O)c3ccccc3c2=O)cc1C` gave Platelet DG rel inactive, PPC-1+TRAIL kill inactive and TRAIL sens C8 inactive.
`N#Cc1cccc(NC(=O)c2cc(C3CCCCN3C(=O)c3ccccn3)on2)c1` (stereo not drawn) gave TRAIL sens C8 inactive.
`CCCCCCCCn1c2c(c(=N)c3ccccc31)CCC2` gave Platelet DG rel inactive, FLuc stim CS inactive, FLuc inh counter inactive and TRAIL sens C8 inactive.
